Data reported in article PMC8264940 (ACS Omega, 2021).
Structures can show the parent of a compound that is named as a salt.

Tests used:
[1] = tested on: SD rats; test: Acute toxicological study; type: in vivo, rat
[2] = tested on: ZDF rats; test: Antidiabetic study, HbA1c in ZDF rats; type: in vivo, rat; settings: for HbA1c-lowering / antidiabetic effect (in words): repeated oral dosing BID, ZDF rats aged 11 to 13 weeks
Outline: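 Male ZDF rats, 11 weeks old, allocated by HbA1c, fasting blood glucose and body weight. Test compound or metformin suspended in 5% gum Arabic, given orally twice daily and dosed on the latest body weight for 6 weeks. Body weight and food intake monitored. HbA1c measured by analyser, expressed as change from baseline; mean ± SE, n = 16 or 8; compared with vehicle group.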

[3] = Plasma pharmacokinetic study in SD rats; settings: rat, in vivo
Outline: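 Male SD rats, 6–7 weeks old; test compound given as oral suspension by body weight, two animals per compound. Tail-vein blood was collected. Plasma was mixed with 10-fold acetonitrile–methanol (1:1), centrifuged, and the supernatant analysed by LC-ESI-MS/MS (C18 column, ammonium acetate/acetonitrile gradient, negative-ion selected reaction monitoring). Plasma detection limit 0.01 μg/mL.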

[4] = tested on: NaCT-expressing CHO cells; test: TCA cycle activation assay; type: cell-based
Outline: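 Stably transfected CHO-K1 cells express NaCT (pME18S, then pcDNA3.1(+) vectors); control CHO cells carry vector without the NaCT gene. Cells take up [1,5-14C]citric acid. TCA cycle activation is read as the reduction in residual intracellular radioactivity as the citrate is metabolised. Run with and without antimycin A (complex III inhibitor).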

[5] = Tissue distribution; type: in vivo, rat; settings: 2 h after 10 mg/kg p.o., SD rats, mean of 2 animals; detection limit 0.04 μg/g
Outline: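 Male SD rats, 6–7 weeks old, given test compound as oral suspension, two animals per compound; values are means of 2. Liver and brain homogenates and plasma were mixed with 10-fold acetonitrile–methanol (1:1), centrifuged, and supernatants analysed by LC-ESI-MS/MS in negative-ion SRM mode. Detection limits 0.01 μg/mL (plasma) and 0.04 μg/g (liver, brain).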

[6] = tested on: HepG2 cells; test: Oxygen consumption rate; type: cell-based, human; settings: in the presence of oligomycin, P < 0.01 vs DMSO

In the case of `N#Cc1[nH]nnc1-c1cccc(OCc2cc(C(F)(F)F)ccc2C(F)(F)F)c1` [Compound 3a, 5-{3-[2,5-Bis(trifluoromethyl)benzyloxy]phenyl}-3H-[1,2,3]triazole-4-carbonitrile], the Deaths ([1]; 300 mg/kg single dose, after hyperthermia and hyperglycemia) is reported as “one of three”.

For `N#Cc1[nH]nnc1-c1cccc(-c2cc(F)cc(C(F)(F)F)c2)c1` [Compound 3b, 5-(3′-Fluoro-5′-trifluoromethyl-[1,1-biphenyl]-3-yl)-3H-[1,2,3]triazole-4-carbonitrile], the “HbA1c-lowering / antidiabetic effect (in words)” value [2] was “remarkable antidiabetic effect” and the “Doses elevating rectal temperature” value ([1]; single dose, SD rats, 8 h after dosing) was “no elevation of rectal temperature was observed”.

For `N#Cc1[nH]nnc1-c1cc(Cl)cc(/C=C/c2cccc(C(F)(F)F)c2)c1` [Compound 3c, (E)-5-(3-Chloro-5-(3-(trifluoromethyl)styryl)phenyl)-3H-1,2,3-triazole-4-carbonitrile], the “Metabolite finding in PK study” value [3] was “a metabolite implying the possibility of future adverse effects was found”, the “In vitro activity relative to compound 1” value ([4]; EC50 of the TCA activation) was “one-third” and the “HbA1c-lowering / antidiabetic effect (in words)” value [2] was “significant HbA1c lowering effect”.

For `N#Cc1[nH]nnc1-c1csc(-c2ccc(Cl)cc2)n1` [Compound 3d, 5-[2-(4-Chlorophenyl)-thiazol-4-yl]-3H-[1,2,3]triazole-4-carbonitrile], the “HbA1c-lowering / antidiabetic effect (in words)” value [2] was “prominent” and the “Brain distribution, concentration” value [5] was “indetectable”.

With `Cc1sc(-c2ccc(C(F)(F)F)cc2)nc1-c1nn(C)nc1C#N` [Compound 4, 2-Methyl-5-{5-methyl-2-[4-(trifluoromethyl)phenyl]thiazol-4-yl}-2H-1,2,3-triazole-4-carbonitrile] the “Activation of the TCA cycle (in words)” value [4] was “did not occur”.

With `O=[N+]([O-])c1ccc(O)c([N+](=O)[O-])c1` [DNP, 2,4-dinitrophenol] the “Concentration significantly increasing OCR” value [6] was 40 µM.

For `N#CC(C#N)=NNc1ccc(OC(F)(F)F)cc1` [FCCP, Carbonyl cyanide p-trifluoromethoxyphenylhydrazone], the “Concentration significantly increasing OCR” value [6] was 0.25 µM.

In the case of `CN(C)C(=N)N=C(N)N` [metformin, 1,1-Dimethyl biguanide (metformin) hydrochloride, reference compound], the “Effect on HbA1c, monotherapy (in words)” value ([2]; 100 mg/kg/day alone, 6-week, ZDF rats) is reported as “no effect”.

In the case of `N[C@@H](CC(=O)N1CCn2c(nnc2C(F)(F)F)C1)Cc1cc(F)c(F)cc1F` [sitagliptin, Sitagliptin phosphate hydrate, reference compound], the “Reduction of HbA1c change from the vehicle value” ([2]; monotherapy 10 mg/kg/day, 6-week, vehicle 2.97% points) is reported as 11.4%.
